Screening results deposited in PubChem by several laboratories.
Shown are actives, neighbours in structure and some others; about 2.3% of the full set was active somewhere.
FN deposit inh: inhibitors of fibronectin matrix deposition, primary screen, AH1F cells, Alexa488-fibronectin fluorescence, plate reader; AH1F fibroblasts, overnight; inhibition, % at 12.6 µM; hit rate 0.086% among 350,000; AID 743247, 2014;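 active = mean inhibition across replicates of 30% or more, regardless of how many single replicates reach that level; inconclusive = mean under 30% yet at least half of replicates reach 30%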;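 also: positive control wells lacked labelled fibronectin entirely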
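Schedule: 1 h cell adhesion before compound, then overnight fibronectin incubation; test system: AH1F fibroblast monolayer depositing Alexa488-labelled fibronectin into matrix; quantity: 10000 AH1F cells per well; probe or stimulus: fluorescent fibronectin at 24 nM final; signal: fluorescence, ex 485 nm, em 525 nm; evaluation: percent inhibition as loss of matrix-bound fibronectin fluorescence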
TWEAK Fn14 block: inhibitors of TWEAK-Fn14 signaling, primary screen, luciferase reporter cells, uHTS | hit rate 2% among 360,000 | TWEAK-stimulated Fn14 reporter cells, luciferase luminescence, 8 h | inhibition, % at 10 µM; in the data active = inhibition above about 50%
XiGFP reactiv: activators of inactive X chromosome reactivation, primary screen, imaging, XiGFP fibroblasts, GFP high-content imaging, set 2; activation, % at 7.58 µM; hit rate 0.055% among 360,000; XiGFP mouse fibroblasts, % GFP-positive cells imaging, 3 d; cells co-treated with 5-aza-dC sensitizer; scaled so ellipticine positive control = 100%; AID 743238, 2013;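 active = mean normalized replicate activation at least 10% and every replicate at or above 10%; inconclusive = only one of the two criteria met; inactive = mean below 10% and not all replicates reach 10%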;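 also: 0% = median of on-plate neutral control wells and 100% = ellipticine 6 µM median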
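System: XiGFP fibroblasts, SV40-immortalized. Medium: DMEM plus 5-aza-dC sensitizer. Doses: single point. Timing: 3 d treatment, 15 min room-temperature fixation. Control set: ellipticine 6 µM.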
TROY signal inh: inhibitors of TROY-driven NF-kB signaling, primary screen, Q293 LMP1-TROYcd cells, NF-kB luciferase, uHTS. Q293 LMP1-TROYcd NF-kB luciferase reporter, 4 h. inhibition, % at 10 µM. hit rate 0.98% among 360,000;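 active = compounds whose plate-normalised and pattern-corrected inhibition of the luciferase reporter signal at the single screening dose is 50% or more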
EWS-Fli block: EWS/Fli-driven NR0B1 reporter inhibitors, primary screen, A673 cells, NR0B1 luciferase, luminescence, MLPCN library; viability-normalised; inhibition, % at 12.6 µM; hit rate 0.67% among 350,000;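 active = mean inhibition of at least 50% after viability correction, with every replicate also passing that limit; inconclusive = mean reaches 50% but only one of two replicates passes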;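 also: firefly luciferase signal divided by Alamar Blue viability fluorescence both relative to DMSO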
LGR2 inh: inhibitors of bursicon-induced LGR2 CRE-luciferase signal, primary screen, cell-based, HEK293, CRE-luciferase reporter, bursicon stimulation. Drosophila bursicon receptor LGR2 (rickets). bursicon-stimulated, 4 h. inhibition, % at 9.99 µM. hit rate 0.35% among 380,000. AID 720647, 2013;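 active = drop in luminescence signal, shown as inhibition above about 50% in the replicate tests, limit read from the data, passing the limit was not always enough; inconclusive = probably only some replicates passing the limit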;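 also: agonist challenge used bursicon conditioned medium at about half maximal strength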
* marks the source's active call; other numbers are inactive results; ! = not confirmed by another sample.

What do the screens show for `C[C@@H]1CN([C@@H](C)CO)S(=O)(=O)c2ccc(-c3cncnc3)cc2O[C@H]1CN(C)C(=O)Cc1ccccc1`?
XiGFP reactiv: -1.4; EWS-Fli block: -5.0; LGR2 inh: 6.2

What do the screens show for `C[C@@H]1CN([C@H](C)CO)S(=O)(=O)c2ccc(Br)cc2O[C@H]1CN(C)Cc1ccncc1`?
FN deposit inh: -5.4; XiGFP reactiv: 0.1; EWS-Fli block: 4.5; LGR2 inh: -29.2

Results for C[C@@H]1CN([C@@H](C)CO)C(=O)c2cccc(NC(=O)CCCCCC(=O)Nc3ccccc3N)c2O[C@@H]1CN(C)S(C)(=O)=O ?
XiGFP reactiv: -1.5; EWS-Fli block: 3.3; LGR2 inh: -9.4

How did COc1ccc(-c2cn[nH]c2-c2ccc(OCC(=O)NN)cc2O)cc1OC do in these assays?
FN deposit inh: 4.1; TWEAK Fn14 block: -1.5; XiGFP reactiv: 0.0; TROY signal inh: 3.8; EWS-Fli block: -9.4; LGR2 inh: 7.5

How did CNC[C@H](CC1CCCCC1)NC[C@H](CO)NCC1(c2ccccc2)CC1 do in these assays?
FN deposit inh: 4.7; TWEAK Fn14 block: -1.7; XiGFP reactiv: 0.1; TROY signal inh: 5.5; EWS-Fli block: 8.6; LGR2 inh: 9.6

What do the screens show for `COc1cc(-c2ccc3oc(-c4ccsc4)cc(=O)c3c2)cc(OC)c1OC`?
FN deposit inh: 3.1; TWEAK Fn14 block: 24.5; XiGFP reactiv: 0.0; TROY signal inh: 19.8; EWS-Fli block: -6.8; LGR2 inh: 64.1*

How did COc1cc(/C=C2\SC(=S)N(N3CCOCC3)C2=O)ccc1O do in these assays?
FN deposit inh: -9.3; TWEAK Fn14 block: -35.0; TROY signal inh: 54.0*; EWS-Fli block: 9.7; LGR2 inh: -14.1

Results for COc1ccccc1NC(=O)N1CC(=O)N2[C@H](CO)[C@@H](c3ccc(C#CCC(C)C)cc3)[C@@H]2C1 ?
XiGFP reactiv: -0.1

How did O=C(COC(=O)c1ccccc1C(=O)c1ccc(Cl)c([N+](=O)[O-])c1)NC1CCCCCC1 do in these assays?
FN deposit inh: -9.0; TWEAK Fn14 block: 98.5*; TROY signal inh: 78.0*

What do the screens show for `CC1CC(Nc2ccccc2)c2ccccc2N1C(=O)c1ccccc1F` (stereo unspecified)?
FN deposit inh: -3.2; TWEAK Fn14 block: 26.8; XiGFP reactiv: 0.0; TROY signal inh: 15.1; EWS-Fli block: 62.6*; LGR2 inh: 20.5

How did Cc1ccccc1-c1ccc2c(c1)O[C@@H](CN(C)Cc1ccncc1)[C@H](C)CN([C@H](C)CO)S2(=O)=O do in these assays?
XiGFP reactiv: 0.0; EWS-Fli block: 65.8*; LGR2 inh: -0.4

How did O=C(/C=C/c1cnc2ccccc2n1)NC12CC3CC(CC(C3)C1)C2 do in these assays?
TWEAK Fn14 block: 72.7*; TROY signal inh: 70.5*; LGR2 inh: 34.5

What do the screens show for `Cc1ccccc1C(=O)NNC(=O)c1cc(N)cc([N+](=O)[O-])c1`?
FN deposit inh: 5.0; TWEAK Fn14 block: -15.3; XiGFP reactiv: -0.1; TROY signal inh: 57.3*; LGR2 inh: -21.7

Results for CC(C)C#Cc1ccc2c(c1)O[C@@H](CN(C)S(=O)(=O)c1cn(C)cn1)[C@H](C)CN([C@H](C)CO)S2(=O)=O ?
FN deposit inh: -2.3; XiGFP reactiv: -0.8; EWS-Fli block: 8.0; LGR2 inh: -20.3

How did CCC(=O)c1ccc(N2CCN(C(=O)c3ccc(F)cc3)CC2)c(F)c1 do in these assays?
TWEAK Fn14 block: -3.9; XiGFP reactiv: 0.0; TROY signal inh: 17.0; EWS-Fli block: 7.5; LGR2 inh: 11.5

What do the screens show for `O=C(NC1CCN(S(=O)(=O)c2ccccc2C(F)(F)F)CC1)c1ccco1`?
FN deposit inh: -6.1; TWEAK Fn14 block: 56.2*; XiGFP reactiv: -0.1; TROY signal inh: 0.0; EWS-Fli block: 5.2; LGR2 inh: -20.3

Results for C[C@@H]1CCCCO[C@@H](CN(C)S(=O)(=O)c2cccs2)[C@H](C)CN([C@H](C)CO)C(=O)c2cc(NS(=O)(=O)c3cccs3)ccc2O1 ?
FN deposit inh: -7.7; XiGFP reactiv: 0.1; EWS-Fli block: 2.4; LGR2 inh: 0.6

How did N#Cc1c(NC(=O)C2CC=CCC2C(=O)O)sc2c1CCCCCC2 (stereo unspecified) do in these assays?
FN deposit inh: -12.2; TWEAK Fn14 block: -9.0; XiGFP reactiv: 0.1; TROY signal inh: -3.6; LGR2 inh: -1.4

Results for Cc1ccc(S(=O)(=O)N(C)C[C@@H]2Oc3ccc(NC(=O)Nc4ccccc4)cc3CC(=O)N([C@@H](C)CO)C[C@@H]2C)cc1 ?
XiGFP reactiv: 0.1; EWS-Fli block: 31.5; LGR2 inh: 32.2

What do the screens show for `O=c1[nH]c(=S)[nH]c2c1C(c1ccc(Br)cc1)c1c([nH]c(=S)[nH]c1=O)O2`?
FN deposit inh: 5.5; TWEAK Fn14 block: 76.7*; XiGFP reactiv: 0.0; TROY signal inh: 3.5; EWS-Fli block: 6.8; LGR2 inh: 13.1

What do the screens show for `CC(=O)Nc1cccc(-c2csc(Nc3cc(C)ccn3)n2)c1`?
FN deposit inh: -0.5; TWEAK Fn14 block: 49.0; TROY signal inh: 20.7

What do the screens show for `C[C@@H]1CN([C@@H](C)CO)C(=O)c2cc(-c3ccccc3F)cnc2O[C@H]1CN(C)C(=O)C1CCC1`?
XiGFP reactiv: 0.1; EWS-Fli block: 0.0; LGR2 inh: -20.4

Results for COC(=O)c1ccc(Cn2cc(/C=C\[N+](=O)[O-])c3ccccc32)o1 ?
FN deposit inh: 5.9; TWEAK Fn14 block: 7.3; XiGFP reactiv: 0.7; TROY signal inh: 7.3; EWS-Fli block: 68.1*; LGR2 inh: 0.7

What do the screens show for `CN(C)S(=O)(=O)c1ccc(-c2csc(N/N=C/c3ccco3)n2)cc1`?
FN deposit inh: -5.1; TWEAK Fn14 block: 103.9*; XiGFP reactiv: -0.1; TROY signal inh: 70.8*; EWS-Fli block: 9.2; LGR2 inh: 101.9*

What do the screens show for `COc1ccccc1/C=C/C(=O)/C=C/c1ccccc1O`?
FN deposit inh: -2.9; TWEAK Fn14 block: 88.0*; XiGFP reactiv: -0.1; TROY signal inh: -16.3; EWS-Fli block: 43.1; LGR2 inh: -22.1

Results for Cc1[nH]nc2ncc(C(=O)c3ccccc3O)cc12 ?
FN deposit inh: 4.7; TWEAK Fn14 block: 58.6*; TROY signal inh: 48.9

Results for Cc1ccc(-n2nc3c([n+]2[O-])CCc2c-3no[n+]2[O-])cc1 ?
FN deposit inh: 6.1; TWEAK Fn14 block: 56.9*; TROY signal inh: -3.8

Results for Cc1cccc(Cn2ncc(Cl)c(Cl)c2=O)c1 ?
TWEAK Fn14 block: 40.8; TROY signal inh: 6.0; EWS-Fli block: inconclusive; LGR2 inh: 99.3*

What do the screens show for `CCN(CC)CCCNC1=C(Cl)C(=O)c2ccccc2C1=O`?
FN deposit inh: -7.2; TWEAK Fn14 block: 19.5; XiGFP reactiv: inconclusive; TROY signal inh: 26.6; EWS-Fli block: 65.3*; LGR2 inh: 77.2*
